Several values for one entry are separate records, joined by “and”; a condition that tells them apart may be missing. Equal entries are not always repeated.
What was measured:
[1] = system: P. aeruginosa PAO1; assay: In vitro post-antibiotic effect; assay type: cell-based, Pseudomonas aeruginosa; details: 1 h exposure, 1:1000 dilution
Outline: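 Drug removed by 1:1000 dilution into pre-warmed medium. Regrowth at 37 °C counted immediately and hourly for 8 h (detection limit 1 log10 CFU/mL). Triplicate independent occasions; mechanistic PD model fitted.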

[2] = Plasma protein binding, equilibrium dialysis, human; assay type: in vitro ADME; details: 50 μM
[3] = system: P. aeruginosa strain PAO1; assay: Neutropenic mouse thigh infection model, single dose time course; assay type: in vivo, CD-1 mice; details: resistance emergence test
[4] = system: P. aeruginosa PAO1; assay: MIC by broth microdilution, wild-type strain; assay type: cell-based, Pseudomonas aeruginosa; details: 24 h, 37 °C; listed as F
[5] = system: P. aeruginosa PAO1 MexABCDXY− (N150); assay: MIC by broth microdilution, efflux-deficient strain; assay type: cell-based, Pseudomonas aeruginosa; details: 24 h, 37 °C; listed as F
[6] = Plasma protein binding, equilibrium dialysis, mouse; assay type: in vitro ADME; details: 50 μM
[7] = system: P. aeruginosa cells; assay: Killing kinetics; assay type: cell-based, Pseudomonas aeruginosa; details: 37°C; linear regression after 1 hr lag

## COc1ccc(-c2ccn(CC[C@](C)(C(=O)NO)S(C)(=O)=O)c(=O)c2)c(F)c1 [Compound 6]
[1]
  PAE at 4x MIC: 1.26 h
  PAE at 8x MIC: 1.67 h
  PAE at 16x MIC: 1.93 h
[2]
  free fraction (fu): 0.28
[3]
  CFU from 24 h timepoints on selective media (4× MIC): no CFU were obtained
[4]
  P.ae MIC PAO1: 0.25 μg/ml and 0.61 μM
[5]
  P.ae MIC PAO1 MexABCDXY−: 0.0075 μg/ml and 0.018 μM
[6]
  free fraction (fu): 0.41
[7]
  maximum killing rate: 2.8 log10 CFU/hr

From article PMC4536915 (Nature chemical biology, 2015)
